Test results published in ChEMBL document CHEMBL4138126, “Synthesis, antiproliferative, anti-tubulin activity, and docking study of new 1,2,4-triazoles as potential combretastatin analogues” (Eur J Med Chem, 2017).

How the values were obtained:
Type in all cases: functional
DU-145 = experiment: Growth inhibition of human DU145 cells assessed as cell growth at 10 uM after 48 hrs by sulforhodamine B assay; conditions: DU-145, 48 h, read-out: Activity
Summary of the method: (§1)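 NCI 60-cell-line panel screen (nine cancer types). Compounds added at single concentration 10^-5 M, cultures incubated 48 h; growth inhibition percentages reported.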

NCI-H23 = experiment: Growth inhibition of human NCI-H23 cells assessed as cell growth at 10 uM after 48 hrs by sulforhodamine B assay; conditions: NCI-H23, 48 h, read-out: Activity; summary of the method: as §1
SNB-19 = experiment: Growth inhibition of human SNB19 cells assessed as cell growth at 10 uM after 48 hrs by sulforhodamine B assay; conditions: SNB-19, 48 h, read-out: Activity
Summary of the method: (§2)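 NCI 60-cell-line panel from nine tumour types (leukaemia, lung, colon, CNS, melanoma, ovarian, renal, prostate, breast). Each compound was added at one single concentration, and cultures were incubated for 48 h. Results are reported as percent growth inhibition.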

KM12 = experiment: Growth inhibition of human KM12 cells assessed as cell growth at 10 uM after 48 hrs by sulforhodamine B assay; conditions: KM12, 48 h, read-out: Activity; summary of the method: as §1
MCF7 = experiment: Growth inhibition of human MCF7 cells assessed as cell growth at 10 uM after 48 hrs by sulforhodamine B assay; conditions: MCF7, 48 h, read-out: Activity; summary of the method: as §1
Malme-3M = experiment: Growth inhibition of human MALME-3M cells assessed as cell growth at 10 uM after 48 hrs by sulforhodamine B assay; conditions: read-out: Activity; summary of the method: as §1
MOLT-4 = experiment: Growth inhibition of human MOLT4 cells assessed as cell growth at 10 uM after 48 hrs by sulforhodamine B assay; conditions: MOLT-4, 48 h, read-out: Activity; summary of the method: as §1
NCI-H322M = experiment: Growth inhibition of human NCI-H322M cells assessed as cell growth at 10 uM after 48 hrs by sulforhodamine B assay; conditions: read-out: Activity; summary of the method: as §1
SF-268 = experiment: Growth inhibition of human SF268 cells assessed as cell growth at 10 uM after 48 hrs by sulforhodamine B assay; conditions: SF-268, 48 h, read-out: Activity; summary of the method: as §1
A549 = experiment: Growth inhibition of human A549/ATCC cells assessed as cell growth at 10 uM after 48 hrs by sulforhodamine B assay; conditions: A549, 48 h, read-out: Activity; summary of the method: as §1
ACHN = experiment: Growth inhibition of human ACHN cells assessed as cell growth at 10 uM after 48 hrs by sulforhodamine B assay; conditions: read-out: Activity; summary of the method: as §1
NCI-H460 = experiment: Growth inhibition of human NCI-H460 cells assessed as cell growth at 10 uM after 48 hrs by sulforhodamine B assay; conditions: NCI-H460, 48 h, read-out: Activity; summary of the method: as §1
NCI-H226 = experiment: Growth inhibition of human NCI-H226 cells assessed as cell growth at 10 uM after 48 hrs by sulforhodamine B assay; conditions: NCI-H226, 48 h, read-out: Activity; summary of the method: as §1
T47D = experiment: Growth inhibition of human T47D cells assessed as cell growth at 10 uM after 48 hrs by sulforhodamine B assay; conditions: read-out: Activity; summary of the method: as §2
RXF 393 = experiment: Growth inhibition of human RXF393 cells assessed as cell growth at 10 uM after 48 hrs by sulforhodamine B assay; conditions: RXF 393, 48 h, read-out: Activity; summary of the method: as §1
COLO 205 = experiment: Growth inhibition of human COLO205 cells assessed as cell growth at 10 uM after 48 hrs by sulforhodamine B assay; conditions: COLO 205, 48 h, read-out: Activity; summary of the method: as §1
Hs-578T = experiment: Growth inhibition of human Hs 578T cells assessed as cell growth at 10 uM after 48 hrs by sulforhodamine B assay; conditions: read-out: Activity; summary of the method: as §1
LOX IMVI = experiment: Growth inhibition of human LOXIMVI cells assessed as cell growth at 10 uM after 48 hrs by sulforhodamine B assay; conditions: read-out: Activity; summary of the method: as §1
786-0 = experiment: Growth inhibition of human 786-0 cells assessed as cell growth at 10 uM after 48 hrs by sulforhodamine B assay; conditions: 786-0, 48 h, read-out: Activity; summary of the method: as §1
CCRF-CEM = experiment: Growth inhibition of human CCRF-CEM cells assessed as cell growth at 10 uM after 48 hrs by sulforhodamine B assay; conditions: read-out: Activity; summary of the method: as §1
OVCAR-4 = experiment: Growth inhibition of human OVCAR4 cells assessed as cell growth at 10 uM after 48 hrs by sulforhodamine B assay; conditions: OVCAR-4, 48 h, read-out: Activity; summary of the method: as §1
RPMI-8226 = experiment: Growth inhibition of human RPMI8226 cells assessed as cell growth at 10 uM after 48 hrs by sulforhodamine B assay; conditions: RPMI-8226, 48 h, read-out: Activity; summary of the method: as §1
IGROV-1 = experiment: Growth inhibition of human IGROV1 cells assessed as cell growth at 10 uM after 48 hrs by sulforhodamine B assay; conditions: IGROV-1, 48 h, read-out: Activity; summary of the method: as §1
OVCAR-5 = experiment: Growth inhibition of human OVCAR5 cells assessed as cell growth at 10 uM after 48 hrs by sulforhodamine B assay; conditions: OVCAR-5, 48 h, read-out: Activity; summary of the method: as §1
MDA-MB-435 = experiment: Growth inhibition of human MDA-MB-435 cells assessed as cell growth at 10 uM after 48 hrs by sulforhodamine B assay; conditions: MDA-MB-435, 48 h, read-out: Activity; summary of the method: as §1
EKVX = experiment: Growth inhibition of human EKVX cells assessed as cell growth at 10 uM after 48 hrs by sulforhodamine B assay; conditions: read-out: Activity; summary of the method: as §1
M14 = experiment: Growth inhibition of human M14 cells assessed as cell growth at 10 uM after 48 hrs by sulforhodamine B assay; conditions: M14, 48 h, read-out: Activity; summary of the method: as §1
U-251 = experiment: Growth inhibition of human U251 cells assessed as cell growth at 10 uM after 48 hrs by sulforhodamine B assay; conditions: U-251, 48 h, read-out: Activity; summary of the method: as §2
HOP-92 = experiment: Growth inhibition of human HOP92 cells assessed as cell growth at 10 uM after 48 hrs by sulforhodamine B assay; conditions: HOP-92, 48 h, read-out: Activity; summary of the method: as §1
HOP-62 = experiment: Growth inhibition of human HOP62 cells assessed as cell growth at 10 uM after 48 hrs by sulforhodamine B assay; conditions: HOP-62, 48 h, read-out: Activity; summary of the method: as §1
NCI/ADR-RES = experiment: Growth inhibition of human NCI-ADR-RES cells assessed as cell growth at 10 uM after 48 hrs by sulforhodamine B assay; conditions: read-out: Activity; summary of the method: as §1
SNB-75 = experiment: Growth inhibition of human SNB75 cells assessed as cell growth at 10 uM after 48 hrs by sulforhodamine B assay; conditions: SNB-75, 48 h, read-out: Activity; summary of the method: as §2
MDA-MB-231 = experiment: Growth inhibition of human MDA-MB-231 cells assessed as cell growth at 10 uM after 48 hrs by sulforhodamine B assay; conditions: MDA-MB-231, 48 h, read-out: Activity; summary of the method: as §1
SW-620 = experiment: Growth inhibition of human SW620 cells assessed as cell growth at 10 uM after 48 hrs by sulforhodamine B assay; conditions: SW-620, 48 h, read-out: Activity; summary of the method: as §2
HT-29 = experiment: Growth inhibition of human HT-29 cells assessed as cell growth at 10 uM after 48 hrs by sulforhodamine B assay; conditions: HT-29, 48 h, read-out: Activity; summary of the method: as §1

Compound	growth at 10 µM (DU-145) [%]	growth at 10 µM (NCI-H23) [%]	growth at 10 µM (SNB-19) [%]	growth at 10 µM (KM12) [%]	growth at 10 µM (MCF7) [%]	growth at 10 µM (Malme-3M) [%]	growth at 10 µM (MOLT-4) [%]	growth at 10 µM (NCI-H322M) [%]	growth at 10 µM (SF-268) [%]	growth at 10 µM (A549) [%]	growth at 10 µM (ACHN) [%]	growth at 10 µM (NCI-H460) [%]	growth at 10 µM (NCI-H226) [%]	growth at 10 µM (T47D) [%]	growth at 10 µM (RXF 393) [%]	growth at 10 µM (COLO 205) [%]	growth at 10 µM (Hs-578T) [%]	growth at 10 µM (LOX IMVI) [%]	growth at 10 µM (786-0) [%]	growth at 10 µM (CCRF-CEM) [%]	other results
CCOc1ccc(-n2nc(C(=O)Nc3ccc(F)c(F)c3)nc2-c2cc(OC)c(OC)c(OC)c2)cc1	80	77.3	86.8	56.7	78.8	86.7	50	73	84.9	62	64.5	77.9	69.1	41.7	84.6	63.7	48.1	66.4	85	44.1	growth at 10 µM (OVCAR-4): 66.1%; growth at 10 µM (RPMI-8226): 12.3%; growth at 10 µM (IGROV-1): 81.3%; growth at 10 µM (OVCAR-5): 101%; growth at 10 µM (MDA-MB-435): 70.3%; growth at 10 µM (EKVX): 76.5%; growth at 10 µM (M14): 70.2%; growth at 10 µM (U-251): 70.3%; growth at 10 µM (HOP-92): 67%; growth at 10 µM (HOP-62): 89.1%; growth at 10 µM (NCI/ADR-RES): 67.5%; growth at 10 µM (SNB-75): 74.4%; growth at 10 µM (MDA-MB-231): 63.1%; growth at 10 µM (SW-620): 89.9%; growth at 10 µM (HT-29): 74.6%
CCOc1ccc(-n2nc(C(=O)Nc3ccccc3OC)nc2-c2cc(OC)c(OC)c(OC)c2)cc1	95.6	97.8	88.5	96.2	77.4	99.8	76.5	77.4	89.2	77.3	79.3	83.4	82.3	50.2	88.4	78.7	81.5	92.2	79.1	94	growth at 10 µM (OVCAR-4): 72.9%; growth at 10 µM (RPMI-8226): 68.2%; growth at 10 µM (IGROV-1): 99.3%; growth at 10 µM (OVCAR-5): 82.4%; growth at 10 µM (MDA-MB-435): 86.9%; growth at 10 µM (EKVX): 76.3%; growth at 10 µM (M14): 92.8%; growth at 10 µM (U-251): 94%; growth at 10 µM (HOP-92): 86.8%; growth at 10 µM (HOP-62): 86.5%; growth at 10 µM (NCI/ADR-RES): 85.3%; growth at 10 µM (SNB-75): 66.6%; growth at 10 µM (MDA-MB-231): 44.5%; growth at 10 µM (SW-620): 100%; growth at 10 µM (HT-29): 74%
CCOc1ccc(-n2nc(C(=O)Nc3cc(F)cc(F)c3)nc2-c2cc(OC)c(OC)c(OC)c2)cc1	98.2	84	73.3	85.9	79	97.5	63.9	85.3	88.9	73.8	82.7	94.7	77.2	55.9	88.2	89.9	75.5	86.6	82.1	84.1	growth at 10 µM (OVCAR-4): 84.8%; growth at 10 µM (RPMI-8226): 69.4%; growth at 10 µM (IGROV-1): 85.1%; growth at 10 µM (OVCAR-5): 98.8%; growth at 10 µM (MDA-MB-435): 91%; growth at 10 µM (EKVX): 85.8%; growth at 10 µM (M14): 98%; growth at 10 µM (U-251): 82%; growth at 10 µM (HOP-92): 67.8%; growth at 10 µM (HOP-62): 95%; growth at 10 µM (NCI/ADR-RES): 81.7%; growth at 10 µM (SNB-75): 58%; growth at 10 µM (MDA-MB-231): 64.3%; growth at 10 µM (SW-620): 99.3%; growth at 10 µM (HT-29): 89%
